What was measured:
[1] = molecular target: T1, Mu-type opioid receptor (Rattus norvegicus, UniProt P33535); assay: Displacement of [3H]DAMGO from rat mu opioid receptor expressed in HN9.10 cells; type: cell-based
In short: (§1)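 Membranes (50 µg) from HN9.10 neuroblastoma cells stably expressing rat MOR or human DOR. Buffer was 50 mM Tris pH 7.4 with bacitracin, bestatin, captopril, PMSF and 1 mg/mL BSA. Radioligand was [3H]DAMGO (MOR) or [3H]DPDPE (DOR), each 1.0 nM, with 10 test concentrations. Incubated 3 h at 25 °C, in duplicate. Nonspecific binding with 10 µM naloxone. Filtration, then scintillation counting.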

[2] = molecular target: T2, Cholecystokinin receptor type A (Homo sapiens, UniProt P32238); assay: Displacement of [125I]CCK8 from human CCK1 receptor expressed in HEK293 cells; type: cell-based
T2 sequence (P32238 whole entry): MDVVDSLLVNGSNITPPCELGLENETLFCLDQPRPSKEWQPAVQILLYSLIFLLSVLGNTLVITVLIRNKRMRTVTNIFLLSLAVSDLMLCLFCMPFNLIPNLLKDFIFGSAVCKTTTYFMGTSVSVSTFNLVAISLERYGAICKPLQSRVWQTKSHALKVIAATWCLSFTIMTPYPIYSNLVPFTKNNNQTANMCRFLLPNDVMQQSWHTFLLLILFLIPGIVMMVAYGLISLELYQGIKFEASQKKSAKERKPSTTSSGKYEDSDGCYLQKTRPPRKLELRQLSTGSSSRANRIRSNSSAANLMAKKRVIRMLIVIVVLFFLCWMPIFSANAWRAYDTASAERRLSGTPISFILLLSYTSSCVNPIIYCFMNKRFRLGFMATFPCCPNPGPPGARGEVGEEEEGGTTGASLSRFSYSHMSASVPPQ

[3] = molecular target: T3, Delta-type opioid receptor (Homo sapiens, UniProt P41143); assay: Inhibition of [35S]GTP-gamma-S binding to human delta opioid receptor expressed in CHO cells; type: functional, cell-based
In short: (§2)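 CHO-expressed receptor membranes (10 µg) in 50 mM HEPES pH 7.4 with EDTA, 5 mM MgCl2, 30 µM GDP, DTT, 100 mM NaCl, PMSF, BSA and 0.1 nM [35S]GTPγS. Test drug at various concentrations, duplicate or triplicate, 90 min at 30 °C. Nonspecific binding with 10 µM GTPγS.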

[4] = molecular target: Delta-type opioid receptor (Mus musculus, UniProt P32300); assay: Agonist activity at delta opioid receptor by inhibition of muscle contraction in electrically stimulated isolated mouse vas deferens; type: functional, tissue-based
In short: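 Male ICR mouse vasa deferentia in 20-mL baths, 0.5 g tension, oxygenated Mg-free Krebs at 37 °C; field stimulation 0.1 Hz, 2.0 ms single pulses, supramaximal voltage. Tissue integrity checked with DPDPE (10 nM). Compound added cumulatively until maximal inhibition. Inhibition taken as mean contraction height for 1 min before dosing versus height 3 min after. IC50 from Hill-equation fit by nonlinear least squares.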

[5] = molecular target: T4, Gastrin/cholecystokinin type B receptor (Homo sapiens, UniProt P32239); assay: Displacement of [125I]CCK8 from human CCK2 receptor expressed in HEK293 cells; type: cell-based
T4 sequence (P32239 whole entry): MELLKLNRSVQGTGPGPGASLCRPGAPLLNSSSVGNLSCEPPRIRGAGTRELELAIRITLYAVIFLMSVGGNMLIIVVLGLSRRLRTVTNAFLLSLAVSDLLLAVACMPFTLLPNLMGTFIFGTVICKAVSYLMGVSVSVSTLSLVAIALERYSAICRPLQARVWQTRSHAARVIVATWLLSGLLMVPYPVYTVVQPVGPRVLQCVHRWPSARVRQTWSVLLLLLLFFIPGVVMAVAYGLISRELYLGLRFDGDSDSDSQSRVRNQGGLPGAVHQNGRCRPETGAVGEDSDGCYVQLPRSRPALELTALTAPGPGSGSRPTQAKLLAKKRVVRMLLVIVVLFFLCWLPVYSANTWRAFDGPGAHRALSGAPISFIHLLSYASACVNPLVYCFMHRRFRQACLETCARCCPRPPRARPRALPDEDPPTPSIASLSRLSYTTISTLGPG

[6] = molecular target: T1, Mu-type opioid receptor; assay: (§3) Inhibition of [35S]GTP-gamma-S binding to rat mu opioid receptor expressed in CHO cells; type: functional, cell-based; in short: as §2
[7] = molecular target: Mu-type opioid receptor (Cavia porcellus, UniProt P97266); assay: Agonist activity at mu opioid receptor by inhibition of muscle contraction in electrically stimulated isolated guinea pig ileum; type: functional, tissue-based
In short: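 Longitudinal muscle–myenteric plexus strips from male Hartley guinea pig ileum, 1 g tension, oxygenated Krebs at 37 °C, 15 min equilibration. Stimulated at 0.1 Hz, 0.4 ms, supramaximal voltage. Integrity checked with PL-017 (10 nM). Compound added until maximal inhibition. Inhibition taken as contraction height 1 min before versus 3 min after dosing. IC50 from Hill-equation fit.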

[8] = molecular target: T3, Delta-type opioid receptor; assay: Displacement of [3H]DPDPE from human delta opioid receptor expressed in HN9.10 cells; type: cell-based; in short: as §1
[9] = molecular target: Cholecystokinin receptor (Homo sapiens) (UniProt P32239+P32238); assay: Agonist activity at CCK receptor of guinea pig ileum at 1 uM; type: functional, tissue-based; details: Cavia porcellus, target entry is the homologue from another species
In short: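 Guinea pig ileum LMMP strips (male Hartley), 20-mL baths, 1 g tension, oxygenated Krebs bicarbonate buffer, 37 °C. Tissue first challenged with 67 mM KCl to set maximal contraction. Test compound added to the bath; agonist activity taken as contraction height as a percentage of the maximal KCl contraction (A50).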

[10] = molecular target: Mu-type opioid receptor (Rattus norvegicus) (UniProt P33535); assay: as §3; type: functional, cell-based; in short: as §2
Sequence of Mu-type opioid receptor (Rattus norvegicus) (P33535 whole entry): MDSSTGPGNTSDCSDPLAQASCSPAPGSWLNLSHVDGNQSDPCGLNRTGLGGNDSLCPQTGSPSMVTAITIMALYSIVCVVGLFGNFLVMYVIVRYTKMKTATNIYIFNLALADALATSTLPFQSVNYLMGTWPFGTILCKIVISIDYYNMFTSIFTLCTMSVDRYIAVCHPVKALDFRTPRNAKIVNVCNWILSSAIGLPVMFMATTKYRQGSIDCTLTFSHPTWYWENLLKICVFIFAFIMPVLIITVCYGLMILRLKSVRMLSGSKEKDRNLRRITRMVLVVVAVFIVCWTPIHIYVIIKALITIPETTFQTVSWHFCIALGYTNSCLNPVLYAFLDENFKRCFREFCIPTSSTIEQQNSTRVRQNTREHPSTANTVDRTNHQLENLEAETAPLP

T1 sequence (P33535 whole entry): as above
Sequence of Delta-type opioid receptor (Mus musculus, UniProt P32300) (P32300 whole entry): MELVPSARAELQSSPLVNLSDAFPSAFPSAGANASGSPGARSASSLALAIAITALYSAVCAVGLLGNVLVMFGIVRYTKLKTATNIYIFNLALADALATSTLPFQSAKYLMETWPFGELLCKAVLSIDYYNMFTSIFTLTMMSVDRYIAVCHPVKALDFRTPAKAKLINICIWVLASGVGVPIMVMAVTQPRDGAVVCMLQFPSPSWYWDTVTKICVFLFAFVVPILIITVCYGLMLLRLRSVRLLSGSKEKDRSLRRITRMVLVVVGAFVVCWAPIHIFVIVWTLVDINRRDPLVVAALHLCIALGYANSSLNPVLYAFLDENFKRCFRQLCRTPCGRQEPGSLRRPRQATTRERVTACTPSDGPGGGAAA
Sequence of Mu-type opioid receptor (Cavia porcellus, UniProt P97266) (P97266 whole entry): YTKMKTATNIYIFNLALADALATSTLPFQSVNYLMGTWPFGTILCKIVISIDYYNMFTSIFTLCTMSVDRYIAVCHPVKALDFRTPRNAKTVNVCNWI
T3 sequence (P41143 whole entry): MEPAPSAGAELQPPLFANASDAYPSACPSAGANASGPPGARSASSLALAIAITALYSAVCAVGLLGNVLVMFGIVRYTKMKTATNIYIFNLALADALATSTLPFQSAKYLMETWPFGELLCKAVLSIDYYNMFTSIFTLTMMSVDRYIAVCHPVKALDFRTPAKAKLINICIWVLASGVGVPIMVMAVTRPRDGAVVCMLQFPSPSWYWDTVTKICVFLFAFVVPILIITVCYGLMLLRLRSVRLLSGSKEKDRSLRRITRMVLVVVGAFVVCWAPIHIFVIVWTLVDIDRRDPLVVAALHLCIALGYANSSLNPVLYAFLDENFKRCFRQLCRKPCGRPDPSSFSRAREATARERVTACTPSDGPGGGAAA

SMILES	IC50 [1] [nM]	Ki [1] [nM]	IC50 [2] [nM]	Ki [2] [nM]	EC50 [3] [nM]	IC50 [4] [nM]	IC50 [5] [nM]	Ki [5] [nM]	EC50 ([6]; read-out: EC50) [nM]	IC50 [7] [nM]	IC50 [8] [nM]	Ki [8] [nM]	other results
CCCC[C@H](NC(=O)[C@H](N)Cc1c[nH]c2ccccc12)C(=O)N[C@@H](CC(=O)O)C(=O)N[C@@H](Cc1ccccc1)C(=O)NNC(=O)[C@H](Cc1ccccc1)NC(=O)CNC(=O)[C@@H](C)NC(=O)[C@@H](N)Cc1ccc(O)cc1	1.2	0.51	10200	10000	9.4	26	9330	9300	9.6	81	3.24	1.4	EC50 ([6]; read-out: Log EC50 (converted)): 9.77 nM
CCCC[C@H](NC(=O)[C@H](Cc1c[nH]c2ccccc12)NC(C)=O)C(=O)N[C@@H](CC(=O)O)C(=O)N[C@@H](Cc1ccccc1)C(=O)NNC(=O)[C@H](Cc1ccccc1)NC(=O)CNC(=O)[C@@H](C)NC(=O)[C@@H](N)Cc1ccc(O)cc1	61.7	26			54	36	1320	1300	76	28	53.7	23	
CCCC[C@@H](C(=O)N[C@@H](CC(=O)O)C(=O)N[C@@H](Cc1ccccc1)C(=O)NNC(=O)[C@H](Cc1ccccc1)NC(=O)CNC(=O)[C@@H](C)NC(=O)[C@@H](N)Cc1ccc(O)cc1)N(C)C(=O)[C@@H](Cc1c[nH]c2ccccc12)NC(=O)OC(C)(C)C	47.9	20	1910	1900	26	42	1550	1500	0.64		2	0.82	
CCCC[C@H](NC(=O)[C@H](Cc1c[nH]c2ccccc12)NC(=O)OC(C)(C)C)C(=O)N[C@@H](CC(=O)O)C(=O)N[C@@H](Cc1ccccc1)C(=O)NNC(=O)[C@H](Cc1ccccc1)NC(=O)CNC(=O)[C@@H](C)NC(=O)[C@@H](N)Cc1ccc(O)cc1	55	24	4070	4100	27	230	3980	3800	9.5	55	138	59	
CCCC[C@H](NC(=O)[C@@H](Cc1c[nH]c2ccccc12)NC(=O)OC1C2CC3CC(C2)CC1C3)C(=O)N[C@@H](CC(=O)O)C(=O)N[C@@H](Cc1ccccc1)C(=O)NNC(=O)[C@H](Cc1ccccc1)NC(=O)CNC(=O)[C@@H](C)NC(=O)[C@@H](N)Cc1ccc(O)cc1 (stereo not given in full)	37.2	16	575	560	5.6	84	933	930	240	1200	7.76	3.4	
CCCC[C@H](NC(=O)[C@H](CC(=O)O)NC(=O)[C@H](Cc1ccccc1)NN[C@@H](Cc1ccccc1)C(=O)NCC(=O)N[C@H](C)C(=O)N[C@@H](Cc1ccc(O)cc1)C(=O)O)C(=O)N[C@H](Cc1cn(C(=O)OC2C3CC4CC(C3)CC2C4)c2ccccc12)C(=O)O (stereo not given in full)													Activity [9]: 0%; Emax [3]: 61%; Emax [10]: 60%
CCCC[C@H](NC(=O)[C@@H](Cc1c[nH]c2ccccc12)NC(=O)OC(C)(C)C)C(=O)N[C@@H](CC(=O)O)C(=O)N[C@@H](Cc1ccccc1)C(=O)NNC(=O)[C@H](Cc1ccccc1)NC(=O)CNC(=O)[C@@H](C)NC(=O)[C@@H](N)Cc1ccc(O)cc1	64.6	31	35500	> 10000	74	24	10000	> 10000	210	460	93.3	45	
CCCC[C@H](NC(=O)[C@@H](Cc1c[nH]c2ccccc12)NC(=O)OC12CC3CC(CC(C3)C1)C2)C(=O)N[C@@H](CC(=O)O)C(=O)N[C@@H](Cc1ccccc1)C(=O)NNC(=O)[C@H](Cc1ccccc1)NC(=O)CNC(=O)[C@@H](C)NC(=O)[C@@H](N)Cc1ccc(O)cc1	195	88	851	840	27	38	562	560	10	640	0.417	0.23	
CC(=O)N[C@@H](Cc1c[nH]c2ccccc12)C(=O)N[C@@H](CCCCNC(=O)Nc1ccccc1Cl)C(=O)N[C@@H](CC(=O)O)C(=O)N(C)[C@@H](Cc1ccccc1)C(=O)NNC(=O)[C@H](Cc1ccccc1)NC(=O)CNC(=O)[C@@H](C)NC(=O)[C@@H](N)Cc1ccc(O)cc1		0.92				26				200		0.48	Log IC50 [1]: -8.67; Ki ([2]; hek293): 1000 nM; Log IC50 ([2]; hek293): -5.99; EC50 ([3]; cho): 1.3 nM; Ki ([5]; hek293): 1700 nM; Log IC50 ([5]; hek293): -5.76; EC50 ([6]; cho, read-out: EC50): 15 nM; Log IC50 [8]: -8.95
CCCC[C@H](NC(=O)[C@H](Cc1c[nH]c2ccccc12)NC(C)=O)C(=O)N[C@@H](CC(=O)O)C(=O)N(C)[C@@H](Cc1ccccc1)C(=O)NNC(=O)[C@H](Cc1ccccc1)NC(=O)CNC(=O)[C@@H](C)NC(=O)[C@@H](N)Cc1ccc(O)cc1		5.3				5.1				62		5.2	Log IC50 [1]: -7.96; EC50 ([3]; cho): 0.53 nM; EC50 ([6]; cho, read-out: EC50): 5.2 nM; Log IC50 [8]: -7.97
